Measured values as given in ChEMBL document CHEMBL4706573, “Synthesis and evaluation of thiophene based small molecules as potent inhibitors of Mycobacterium tuberculosis” (Eur J Med Chem, 2020).
Values after ≈ are worked out from the molar mass of the structure shown. Active and inactive are the calls of the source. The calls are words filed in the database; no cut-off is given here.

What was measured:
[1] = test system: THP-1; test: Cytotoxicity against human THP-1 cells assessed as reduction in cell viability measured after 96 hrs by WST1 assay; assay type: cell-based; conditions: thp-1, 96 h
Outline: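 THP-1 cells seeded at 20,000/well with 20 ng/ml PMA for 48 h. Cells then washed and rested 24 h in RPMI with 10% FBS. Drug dilutions in RPMI complete medium added in triplicate for 96 h. Viability read by WST-1 reagent after a 30 min incubation.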

[2] = test system: Mycobacterium tuberculosis; test: Antimycobacterial activity against Mycobacterium tuberculosis H37Rv after 10 to 14 days; assay type: functional; conditions: time 10-14 day
Outline: (§1)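 MIC99 determined in whole cells, tested in triplicate with INH as the positive control. Strains were wild-type, pMV306, pMV306-pks13 and INH-resistant mc2 497. Susceptibility was scored relative to the parental strain: S where the MIC99 was at most 2x the parental MIC99.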

[3] = test system: Mycobacterium tuberculosis; test: Antimycobacterial activity against Mycobacterium tuberculosis H37Rv; assay type: functional
[4] = test system: Mycobacterium tuberculosis; test: Antimycobacterial activity against Mycobacterium tuberculosis expressing pMV306-pks13 after 10 to 14 days; assay type: functional, organism-based; conditions: time 10-14 day; outline: as §1
[5] = test system: Mycobacterium tuberculosis; test: Antimycobacterial activity against Mycobacterium tuberculosis expressing pMV306 after 10 to 14 days; assay type: functional, organism-based; conditions: time 10-14 day; outline: as §1
[6] = test system: Mycobacterium tuberculosis; test: Antimycobacterial activity against Mycobacterium tuberculosis H37Ra measured up to 7 days; assay type: functional; conditions: 168 h, time day <=7
[7] = test system: Mycobacterium tuberculosis; test: Antimycobacterial activity against Mycobacterium tuberculosis H37Rv assessed as FICI in presence of pretomanid by checkerboard assay; assay type: functional
Outline: (§2)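 Two-drug checkerboard: lead compound serially diluted twofold along one axis, cross-diluted twofold with a TB drug (RIF, INH, LEVO, BDQ or PA-824) to form combinations. FICI calculated for each combination.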

[8] = test system: Mycobacterium tuberculosis; test: Antimycobacterial activity against Mycobacterium tuberculosis H37Rv assessed as FICI in presence of isoniazid by checkerboard assay; assay type: functional; outline: as §2
[9] = test system: Mycobacterium tuberculosis; test: Antimycobacterial activity against Mycobacterium tuberculosis H37Rv assessed as FICI in presence of bedaquiline by checkerboard assay; assay type: functional; outline: as §2
[10] = test system: Mycobacterium tuberculosis; test: Antimycobacterial activity against Mycobacterium tuberculosis H37Rv assessed as FICI in presence of levofloxacin by checkerboard assay; assay type: functional; outline: as §2
[11] = test system: Mycobacterium tuberculosis; test: Antimycobacterial activity against Mycobacterium tuberculosis infected in human THP-1 cells assessed as reduction in intracellular bacterial growth at 10 times MIC99 incubated for 4 days followed by 10-fold serial dilution and measured after 3 to 4 weeks relative to control; assay type: functional; conditions: time 32 day
Outline: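 THP-1 cells infected and then washed twice with 1x PBS. Infected macrophages overlaid with RPMI containing drug for 4 days. Lysed on day 0 and day 4 with 1x PBST (0.1% Triton X-100). Tenfold serial dilutions plated on MB 7H11 agar, incubated at 37 °C for 3-4 weeks, then CFU counted. INH used as control.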

[12] = test system: Mycobacterium tuberculosis; test: Antimycobacterial activity against early-logarithmic cultures of Mycobacterium tuberculosis H37Rv assessed as reduction in bacterial load at 10 times MIC99 incubated for 7 days followed by 10-fold serial dilution and measured after 2 to 4 weeks; assay type: functional; conditions: time 2-5 weeks
Outline: (§3)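 Early-logarithmic culture (OD600nm ~0.2) exposed to 10x MIC99 for 7 days. Bacteria then counted as CFU and compared with untreated samples. INH used as control.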

[13] = test system: Mycobacterium tuberculosis; test: Ratio of MIC99 for antimycobacterial activity against Mycobacterium tuberculosis H37Rv to MIC99 for antimycobacterial activity against Mycobacterium tuberculosis H37Rv in presence of bedaquiline; assay type: functional; outline: as §2
[14] = test system: Mycobacterium tuberculosis; test: Antimycobacterial activity against Mycobacterium tuberculosis H37Rv assessed as FICI in presence of rifampicin by checkerboard assay; assay type: functional; outline: as §2
[15] = test system: Mycobacterium tuberculosis; test: Antimycobacterial activity against early-logarithmic cultures of Mycobacterium tuberculosis H37Rv assessed as bacterial killing at 10 times MIC99 incubated for 7 days followed by 10-fold serial dilution and measured after 2 to 4 weeks; assay type: functional; conditions: time 2-5 weeks; outline: as §3
[16] = Inhibition of N-terminal His-tagged Mycobacterium tuberculosis PtpB expressed in Escherichia coli BL21 (DE3)-CodonPlus cells using DiFMUP as substrate measured after 45 mins by spectrofluorimetric method

Compound: CCOC(=O)c1cc(-c2ccccc2)sc1NC(=O)NCc1ccccc1
- Activity [1]: > 50 µM
- MIC99 [2]: > 10 µM

Compound: COC(=O)c1cc(-c2ccc(F)cc2)sc1NC(=O)NC1CC1
- Activity [1]: > 50 µM
- MIC99 [2]: > 10 µM

Compound: CCOC(=O)c1c(NC(=O)c2c(F)c(F)c(F)c(F)c2F)sc2c1CCCCC2
- MIC [3]: 1 µM (≈ 0.433 µg/mL)

Compound: COC(=O)c1cc(-c2cc(F)cc(F)c2)sc1NC(=O)CCl
- Activity [4]: Active
- Activity [5]: Active
- Activity [1]: > 50 µM
- MIC99 [2]: 0.78 µM (≈ 0.27 µg/mL)

Compound: COc1ccc([C@@H](c2ccc(OCCN(C(C)C)C(C)C)cc2)c2cccs2)cc1
- MIC [6]: 3.12 µM (≈ 1.32 µg/mL)

Compound: COC(=O)c1cc(-c2cccc(F)c2)sc1NC(=O)CCl
- Activity [4]: Active
- Activity [5]: Active
- Activity [1]: > 50 µM
- MIC99 [2]: 0.19 µM (≈ 0.0623 µg/mL)

Compound: COC(=O)c1cc(-c2ccccc2)sc1NC(=O)CCl
- fractional inhibitory concentration index (FICI) [7]: 0.625
- fractional inhibitory concentration index (FICI) [8]: 0.562
- fractional inhibitory concentration index (FICI) [9]: 0.25
- Activity [4]: Active
- fractional inhibitory concentration index (FICI) [10]: 0.562
- fold change (FC) [11]: 5
- Activity [5]: Active
- FC [12]: 10
- Activity [1]: > 50 µM
- Ratio [13]: 8
- MIC99 [2]: 0.19 µM (≈ 0.0589 µg/mL)
- fractional inhibitory concentration index (FICI) [14]: 0.625

Compound: CCOC(=O)c1cc(-c2ccccc2)sc1NC(=O)N1CCOCC1
- Activity [1]: > 50 µM
- MIC99 [2]: > 10 µM

Compound: CCOC(=O)c1cc(-c2ccccc2)sc1N
- Activity [1]: > 50 µM
- MIC99 [2]: > 10 µM

Compound: CCN(CC)C(=O)Nc1sc(-c2ccc(F)cc2)cc1C(=O)OC
- Activity [1]: > 50 µM
- MIC99 [2]: > 10 µM

Compound: COC(=O)c1cc(-c2ccc(F)cc2)sc1NC(=O)NC(C)C
- Activity [1]: > 50 µM
- MIC99 [2]: > 10 µM

Compound: CCOC(=O)c1cc(-c2ccccc2)sc1NC(=O)Cc1ccccc1
- Activity [1]: > 50 µM
- MIC99 [2]: > 10 µM

Compound: CCOC(=O)c1cc(-c2ccccc2)sc1NC(=O)c1ccccc1
- Activity [1]: > 50 µM
- MIC99 [2]: > 10 µM

Compound: COC(=O)c1ccsc1NC(=O)CCl
- fractional inhibitory concentration index (FICI) [7]: 1
- fractional inhibitory concentration index (FICI) [8]: 0.75
- fractional inhibitory concentration index (FICI) [9]: 0.5
- Activity [4]: Active
- fractional inhibitory concentration index (FICI) [10]: 0.562
- fold change (FC) [11]: 2.5
- Activity [5]: Active
- FC [12]: 10
- Activity [1]: > 50 µM
- Ratio [13]: 4
- MIC99 [2]: 0.19 µM (≈ 0.0444 µg/mL)
- fractional inhibitory concentration index (FICI) [14]: 0.75

Compound: COC(=O)c1cc(-c2ccc(F)cc2)sc1NC(=O)N1CCCC1
- Activity [1]: > 50 µM
- MIC99 [2]: > 10 µM

Compound: CCOC(=O)c1cc(-c2ccccc2)sc1NC(=O)c1cccnc1
- Activity [1]: > 50 µM
- MIC99 [2]: > 10 µM

Compound: CCOC(=O)c1cc(-c2ccccc2)sc1NC(=O)Nc1ccccc1
- Activity [1]: > 50 µM
- MIC99 [2]: > 10 µM

Compound: CCOC(=O)c1cc(-c2ccccc2)sc1NC(=O)c1ccc(C)cc1
- Activity [1]: > 50 µM
- MIC99 [2]: > 10 µM

Compound: CO[C@H]1/C=C/O[C@@]2(C)Oc3c(C)c(O)c4c(O)c(c(/C=N/N5CCN(C)CC5)c(O)c4c3C2=O)NC(=O)/C(C)=C\C=C\[C@H](C)[C@H](O)[C@@H](C)[C@@H](O)[C@@H](C)[C@H](OC(C)=O)[C@@H]1C [RIFAMPIN]
- MIC99 [2]: 0.007 µM (≈ 0.00576 µg/mL)

Compound: CCOC(=O)c1cc(-c2ccccc2)sc1NC(=O)N1CCCC1
- Activity [1]: > 50 µM
- MIC99 [2]: > 10 µM

Compound: CCOC(=O)c1cc(-c2ccccc2)sc1NC(=O)N(CC)CC
- Activity [1]: > 50 µM
- MIC99 [2]: 3.12 µM (≈ 1.08 µg/mL)

Compound: CCOC(=O)c1cc(-c2ccccc2)sc1NC(=O)NC
- Activity [1]: > 50 µM
- MIC99 [2]: > 10 µM

Compound: COC(=O)c1cc(-c2ccc(F)cc2)sc1NC(=O)N1CCCCC1
- Activity [1]: > 50 µM
- MIC99 [2]: > 10 µM

Compound: COC(=O)c1cc(-c2ccc(F)cc2)sc1NC(=O)CCl
- Activity [4]: Active
- Activity [5]: Active
- Activity [1]: > 50 µM
- MIC99 [2]: 0.78 µM (≈ 0.256 µg/mL)

Compound: COC(=O)c1cc(-c2cc3ccccc3s2)sc1NC(=O)CCl
- Activity [4]: Active
- Activity [5]: Active
- Activity [1]: > 50 µM
- MIC99 [2]: 0.78 µM (≈ 0.285 µg/mL)

Compound: CCOC(=O)c1cc(-c2ccccc2)sc1NC(N)=O
- Activity [1]: > 50 µM
- MIC99 [2]: > 10 µM

Compound: NNC(=O)c1ccncc1 [ISONIAZID]
- Activity [4]: Active
- fold change (FC) [11]: 200
- Activity [15]: >4 log10CFU
- Activity [5]: Active
- Activity [1]: > 50 µM
- MIC99 [2]: 0.19 µM (≈ 0.0261 µg/mL)

Compound: CCOC(=O)c1cc(-c2ccccc2)sc1NC(=O)N1CCN(C)CC1
- Activity [1]: > 50 µM
- MIC99 [2]: > 10 µM

Compound: CCOC(=O)c1cc(-c2ccccc2)sc1NC(=O)c1ccc(F)cc1
- Activity [1]: > 50 µM
- MIC99 [2]: > 10 µM

Compound: CCOC(=O)c1c(NC(=O)c2c(F)c(F)c(F)c(F)c2F)sc(C(N)=O)c1C
- MIC [3]: 0.5 µM (≈ 0.211 µg/mL)

Compound: O=C(O)C(=O)N(Cc1cccc(Cl)c1)Cc1ccc(S(=O)(=O)NCCC(c2ccccc2)c2ccccc2)s1
- IC50 [16]: 400 nM

Compound: CCOC(=O)c1cc(-c2ccccc2)sc1NC(=O)NC1CC1
- Activity [1]: > 50 µM
- MIC99 [2]: 1.56 µM (≈ 0.515 µg/mL)

Compound: CCOC(=O)c1cc(-c2ccccc2)sc1NC(=O)N(C)C
- Activity [1]: > 50 µM
- MIC99 [2]: > 10 µM

Compound: CCOC(=O)c1cc(-c2ccccc2)sc1NC(=O)N1CCCCC1
- Activity [1]: > 50 µM
- MIC99 [2]: > 10 µM

Compound: CCOC(=O)c1cc(-c2ccccc2)sc1NC(=O)c1ccc(C#N)cc1
- Activity [1]: > 50 µM
- MIC99 [2]: > 10 µM

Compound: CCOC(=O)c1cc(-c2ccccc2)sc1NC(=O)CBr
- Activity [4]: Active
- Activity [5]: Active
- Activity [1]: > 50 µM
- MIC99 [2]: 0.78 µM (≈ 0.287 µg/mL)

Compound: CCOC(=O)c1cc(-c2ccccc2)sc1NC(=O)NC(C)C
- Activity [1]: > 50 µM
- MIC99 [2]: 1.56 µM (≈ 0.519 µg/mL)

Compound: CCOC(=O)c1cc(-c2ccccc2)sc1NC(C)=O
- Activity [1]: > 50 µM
- MIC99 [2]: > 10 µM

Compound: COC(=O)c1cc(-c2ccc(C(F)(F)F)cc2)sc1NC(=O)CCl
- Activity [4]: Active
- Activity [5]: Active
- Activity [1]: > 50 µM
- MIC99 [2]: 0.39 µM (≈ 0.147 µg/mL)
